Results published in article PMC11403393 (RSC Advances, 2024).

Target: α-glucosidase (Saccharomyces cerevisiae, UniProt P53341)
Assay: Kinetic study of α-glucosidase inhibition
Type: biochemical
Outline: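 Yeast α-glucosidase (0.02 U per well) in 50 mM sodium phosphate, pH 7.0, preincubated with test compound (1.50, 4.00, 8.00 μM, or none) at 37 °C for 15 min. p-Nitrophenyl α-D-glucopyranoside added at 0.1, 0.2, 0.4 or 0.8 mM. A400 followed continuously for 30 min, in triplicate. Analysed by Lineweaver–Burk plot, replot of its slopes against inhibitor concentration, and Dixon plot.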

Sequence of α-glucosidase (P53341 whole entry): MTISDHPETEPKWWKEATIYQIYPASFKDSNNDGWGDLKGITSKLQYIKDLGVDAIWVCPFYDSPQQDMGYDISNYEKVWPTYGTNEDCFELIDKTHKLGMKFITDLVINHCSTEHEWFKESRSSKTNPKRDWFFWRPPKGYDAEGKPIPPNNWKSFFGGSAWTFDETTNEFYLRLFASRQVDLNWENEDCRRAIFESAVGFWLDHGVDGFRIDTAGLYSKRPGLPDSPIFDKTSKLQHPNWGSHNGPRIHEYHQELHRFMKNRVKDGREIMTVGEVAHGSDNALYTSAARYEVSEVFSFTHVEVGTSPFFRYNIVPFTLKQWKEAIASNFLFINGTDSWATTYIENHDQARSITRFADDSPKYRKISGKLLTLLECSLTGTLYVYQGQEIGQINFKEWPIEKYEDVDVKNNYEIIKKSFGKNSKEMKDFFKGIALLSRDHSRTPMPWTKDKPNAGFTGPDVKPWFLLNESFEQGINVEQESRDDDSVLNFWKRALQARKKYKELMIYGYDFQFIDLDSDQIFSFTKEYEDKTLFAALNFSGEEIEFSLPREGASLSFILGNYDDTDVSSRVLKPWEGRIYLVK

Compound: O=C(Nc1cccc(Cl)c1)Nc1ccccc1N=Cc1cc(Cl)ccc1O [Compound 5h, 1-(2-{[(5-Chloro-2-hydroxybenzylidene)amino]}phenyl)-3-(3-chlorophenyl)urea]
- Effect on Km of the enzyme: increases Km
- Effect on Vmax of the enzyme: remains constant
- Mode (type) of inhibition: competitive mode of inhibition
